Activity calls are given as the source filed them. No cut-off for these calls is given here.
Tests used:
HEK293 = test: Cytotoxicity against human HEK293 cells assessed as reduction in cell viability at 20 uM measured after 48 hrs by resazurin reagent based multilabel reader analysis; type: toxicity; conditions: hek293, 48 h
Trypanosoma brucei [1] = test: Antitrypanosomal activity against Trypanosoma brucei Lister 427 assessed as parasite growth inhibition measured after 72 hrs by SYBER green staining based multilabel reader analysis; type: functional, organism-based; conditions: Lister 427, 72 h
Summary of the method: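 Bloodstream-form T. b. brucei Lister 427 were screened first at 4 μM, and compounds giving >50% growth inhibition went on to eight-point dose-response. Viability was read by SYBR green after 72 h, giving EC50. At least three assay replicates were run, each in duplicate, reported as mean ± SD.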

Trypanosoma brucei [2] = test: Antitrypanosomal activity against Trypanosoma brucei Lister 427 assessed as parasite growth inhibition at 4 uM measured for 2 to 48 hrs by SYBER green staining based multilabel reader analysis; type: functional, organism-based; conditions: time 2-48 hrs
Summary of the method: (§1)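 Washout test on bloodstream-form Lister 427 trypanosomes to tell trypanocidal from trypanostatic action. Compound at 1, 2 or 4 μM was incubated for 6, 4 or 2 h respectively, and the parasites were then washed three times. Regrowth and division were monitored for a further 48 h.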

Trypanosoma brucei [3] = test: Antitrypanosomal activity against Trypanosoma brucei Lister 427 assessed as parasite growth inhibition at 1 uM measured for 6 to 48 hrs by SYBER green staining based multilabel reader analysis; type: functional, organism-based; conditions: time 6-48 hrs; summary of the method: as §1
Trypanosoma brucei [4] = test: Antitrypanosomal activity against Trypanosoma brucei Lister 427 assessed as time required to kill the parasite at 1 to 4 uM by hemocytometer cell counting analysis; type: functional; conditions: dose 1-4 µM
Summary of the method: (§2)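 Time-to-kill on bloodstream-form Lister 427 parasites. Test compound was used at 1, 2 and 4 μM, and pentamidine at 0.5, 1 and 2 μM. Parasites were counted over time by hemocytometer, with counts normalized to a DMSO negative control. Three replicates, mean ± SD.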

Trypanosoma brucei [5] = test: Antitrypanosomal activity against Trypanosoma brucei Lister 427 assessed as parasite growth inhibition at 2 uM measured for 4 to 48 hrs by SYBER green staining based multilabel reader analysis; type: functional, organism-based; conditions: time 4-48 hrs; summary of the method: as §1
Trypanosoma brucei [6] = test: Antitrypanosomal activity against Trypanosoma brucei Lister 427 assessed as time required to kill the parasite at 2 to 4 uM by hemocytometer cell counting analysis; type: functional; conditions: dose 2-4 µM; summary of the method: as §2
Trypanosoma brucei [7] = test: Antitrypanosomal activity against Trypanosoma brucei Lister 427 assessed as time required to kill the parasite at 0.5 to 2 uM by hemocytometer cell counting analysis; type: functional; conditions: dose 0.5-2 µM; summary of the method: as §2
[8] = Selectivity index, ratio of CC50 for cytotoxicity against human HEK293 cells to EC50 for antitrypanosomal activity against Trypanosoma brucei Lister 427; type: toxicity, cell-based; conditions: read-out: Ratio CC50/EC50

Compound | CC50 (HEK293) [µM] | EC50 (Trypanosoma brucei [1]) [µM] | other results
O=C(/C=C/c1ccccc1)/C=C/c1ccc(O)c(O)c1 | 5.54 | 0.37 | 
O=C(/C=C/c1ccc(C(F)(F)F)cc1)CC(=O)/C=C/c1ccc(C(F)(F)F)cc1 | > 20 | > 4 | 
O=C(/C=C/c1ccccc1)/C=C/c1ccc(Cl)cc1 | > 20 | 1.93 | 
Cc1ccc(/C=C/C(=O)/C=C/c2ccccc2)cc1 |  | 3.74 | 
O=C1/C(=C/c2ccccc2F)CNC/C1=C\c1ccccc1F | 3.58 | 0.2 | 
O=C(/C=C/c1ccccc1)/C=C/c1cccc([N+](=O)[O-])c1 | 2.88 | 0.2 | Activity (Trypanosoma brucei [2]): Active; Activity (Trypanosoma brucei [3]): Active; Time (Trypanosoma brucei [4]): <24 h; Activity (Trypanosoma brucei [5]): Active; Time (Trypanosoma brucei [6]): <6 h
O=C(/C=C/c1ccc(F)cc1)/C=C/c1ccc(F)cc1 | 7.64 | 1.42 | 
COc1cc(CCC(O)CCc2cc(OC)c(OC)c(OC)c2)cc(OC)c1OC | > 20 | > 4 | 
COc1cc(/C=C/C(=O)CC(=O)/C=C/c2cc(OC)c(OC)c(OC)c2)cc(OC)c1OC |  | 3.99 | 
Cc1ccc(CCC(O)CCc2ccc(C)cc2)cc1 | > 20 | > 4 | 
COc1ccc(CCC(O)CCc2ccc(OC)c(OC)c2)cc1OC | > 20 | > 4 | 
O=C(/C=C/c1ccc(Cl)c(Cl)c1)CC(=O)/C=C/c1ccc(Cl)c(Cl)c1 | > 20 | > 4 | 
N=C(N)c1ccc(OCCCCCOc2ccc(C(=N)N)cc2)cc1 [PENTAMIDINE] | > 4 | 0.012 | Time (Trypanosoma brucei [7]): >30 h
OC(CCc1ccccc1Cl)CCc1ccccc1Cl | > 20 | > 4 | 
COc1ccc(/C=C/C(=O)/C=C/c2ccc(O)c(O)c2)cc1 | 6.61 | 0.41 | 
COc1cc(/C=C/C(=O)/C=C/c2ccccc2)ccc1O | 5.63 | 0.66 | 
Cc1ccc(/C=C/C(=O)/C=C/c2ccc(C)cc2)cc1 | > 20 | > 4 | 
COc1cccc(/C=C/C(=O)CC(=O)/C=C/c2cccc(OC)c2)c1 | > 20 | > 4 | 
O=C(/C=C/c1ccccc1)/C=C/c1ccc(C(F)(F)F)cc1 | > 20 | 2.51 | 
COc1ccc(/C=C/C(=O)/C=C/c2ccc(OC)cc2)cc1 | > 20 | > 4 | 
O=C(/C=C/c1cccc(O)c1)CC(=O)/C=C/c1cccc(O)c1 | 6.73 | 3.29 | 
O=C(/C=C/c1ccccc1)CC(=O)/C=C/c1ccccc1 | > 20 | > 4 | 
OC(CCc1cccc(Br)c1)CCc1cccc(Br)c1 | > 20 | > 4 | 

Compound | CC50 (HEK293) [µM] | EC50 (Trypanosoma brucei [1]) [µM] | other results
COc1cc(/C=C/C(=O)/C=C/c2cc(OC)cc(OC)c2)cc(OC)c1 | 1.45 | 0.24 | 
COc1cc(/C=C/C(=O)/C=C/c2cc(OC)c(OC)c(OC)c2)cc(OC)c1OC | 0.3 | 0.36 | 
COc1ccc(/C=C/C(=O)/C=C/c2ccccc2)cc1 | 5.49 | > 4 | 
COc1ccc(CCC(=O)CCc2ccc(OC)c(OC)c2)cc1OC | > 20 | > 4 | 
O=C(/C=C/c1ccccc1)/C=C/c1ccc(Br)cc1 | 7.05 | 2.33 | 
COc1cc(CCC(=O)CCc2cc(OC)c(OC)c(OC)c2)cc(OC)c1OC | > 20 | > 4 | 
O=C(CCc1ccccc1Cl)CCc1ccccc1Cl | > 20 | > 4 | 
O=C(/C=C/c1ccccc1)/C=C/c1ccc(O)cc1 | 5.85 | 1.25 | 
O=C(/C=C/c1cccc(Br)c1)/C=C/c1cccc(Br)c1 | > 20 | > 4 | 
O=C(/C=C/c1ccccc1)/C=C/c1cccc(O)c1 | 5.79 | 0.29 | 
O=C(/C=C/c1ccccc1)/C=C/c1ccc(Cl)c(Cl)c1 | 11.3 | 2.15 | 
CN(C)c1ccc(/C=C/C(=O)/C=C/c2ccccc2)cc1 | 9.79 | > 4 | 
COc1cccc(/C=C/C(=O)/C=C/c2cccc(OC)c2)c1 | > 20 | > 4 | 
COc1ccc(/C=C/C(=O)CC(=O)/C=C/c2ccc(OC)cc2OC)c(OC)c1 |  | > 4 | 
COc1ccc(/C=C/C(=O)CC(=O)/C=C/c2ccc(OC)c(OC)c2)cc1OC [TETRAMETHOXYCURCUMIN] | > 20 | > 4 | 
Cc1ccc(CCC(=O)CCc2ccc(C)cc2)cc1 | > 20 | > 4 | 
COc1ccc(/C=C/C(=O)/C=C/c2ccc(OC)c(OC)c2)cc1OC | 4.55 | 0.42 | selectivity ratio [8]: > 10
COc1cc(/C=C2\CCC/C(=C\c3cc(OC)cc(OC)c3)C2=O)cc(OC)c1 | 3.7 | > 4 | 
O=C(CCc1cccc(Br)c1)CCc1cccc(Br)c1 | > 20 | > 4 | 
COc1cc(/C=C/C(=O)CC(=O)/C=C/c2ccc(O)c(OC)c2)ccc1O [CURCUMIN] | 5.56 | 1.78 | 
O=C(/C=C/c1ccccc1Cl)/C=C/c1ccccc1Cl | 4.27 | 0.31 | selectivity ratio [8]: > 10
COc1cc(/C=C/C(=O)/C=C/c2ccc(O)c(OC)c2)ccc1O | 9.74 | 0.84 | 
